Experimental data reported in ChEMBL document CHEMBL4513216, “Probing the Open Global Health Chemical Diversity Library for Multistage-Active Starting Points for Next-Generation Antimalarials” (ACS Infect Dis, 2020).

Test: Toxicity liver stage against HepG2, at 10uM
Assay type: cell-based
Design: test concentration 10 uM, cell line HepG2-A16-CD81EGFP
Conditions: human, HepG2-A16-CD81EGFP cells; read-out: INHIBITION
Outline: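 Uninfected HepG2-A16-CD81EGFP cells, 3 × 10^3 per well, 1536-well, plated on prespotted compound at 10 μM final, parasite-free screening media added to match infected plates; puromycin 10 μM positive, DMSO 0.5% negative; run in parallel with 48 h PbLuc assay at 37 °C, 5% CO2; viability by CellTiter-Glo luminescence, normalized to controls.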

Structure (SMILES) | cytotoxicity at 10 µM [%]
Cc1ccnn1CCC(=O)N1C[C@@H](O)[C@H](Oc2cccc(F)c2)C1 | -15.8
COc1ncc(NS(=O)(=O)c2cccc(C)c2)c(OC)n1 | 10.4
Cn1ncc(N2CCC(CNC3CC(C)(C)CC(C)(C)C3)C2)cc1=O (configuration not stated) | -10.4
Cc1nc(N2CCCC2)nc2c1CCN(C(=O)N(C)C)CC2 | 7.05
Cc1ccc(CN(C)Cc2cc(C3CC3)[nH]n2)c(O)n1 | 4.11
COc1cccc(-c2cc(C(=O)NCCn3nc(C)nc3C)[nH]n2)c1 | -2.77
CCc1nccn1C1CCCN(C(=O)c2ccc(NC3CC3)nc2)C1 (configuration not stated) | -11.3
COCCCN1CCCN(C(C)C(=O)Nc2ccnn2C(C)C)CC1 (configuration not stated) | -8.8
CCCc1cc(C(=O)N(CC)Cc2ccncc2)[nH]n1 | -6.52
COC(=O)CSc1nnc(CCNC(=O)OC(C)(C)C)o1 | 4.34
Cc1ccc(-n2nnc(C(=O)O)c2C)c(C)c1 | -0.185
c1ccc(-c2nc(CN3CCOC(Cn4cccn4)C3)cs2)cc1 (configuration not stated) | 8.62
O=C(CCCn1cnnn1)N1CCC(c2ccncc2)CC1 | -4.8
Cc1ccc(CN2CCO[C@H]3[C@H](OCc4cccnc4)CC[C@@H]32)o1 | 6.22
CCOCC(=O)NCC(Cc1cccc(F)c1)N1CCCCC1=O (configuration not stated) | -1.89
O=C(Nc1cc(C(F)(F)F)c[nH]c1=O)C1CCCO1 (configuration not stated) | -0.37
Cc1cc(-c2cccc(-c3ccn(CCCO)n3)c2)nc(N(C)C)n1 | -5.42
O=C(Nc1ccc(F)cc1F)Nc1c[nH]c(=O)[nH]c1=O | -3.55
COC[C@@]12CC[C@@H](N3CCOCC3)C[C@H]1CCN(c1cc(C)ccn1)C2 | -3.53
CCN1C[C@@H]2C[C@H](C(=O)Nc3ccccc3)[C@H](C1)O2 | -76.4
Cc1c(C(=O)N2CCCN(S(C)(=O)=O)CC2)cnn1C | 17.2
CCc1ccc(C(=O)O)cc1S(=O)(=O)N(C)c1cccc(C#N)c1 | -2.08
CCNS(=O)(=O)c1ccc(C)c(C(=O)N(C)Cc2ccco2)c1 | 0.685

Structure (SMILES) | cytotoxicity at 10 µM [%]
COc1ncccc1NC(=O)NC(C)c1nncn1C (configuration not stated) | -18.8
CCC(=O)N1CCN(C(=O)CCn2cc(Cl)cn2)[C@H]2CS(=O)(=O)C[C@H]21 | -6.39
CC(C)Cn1cnnc1C1CCCN1C(=O)c1ccc(F)cc1F (configuration not stated) | -2.01
CC(=O)N1[C@H](CN(C)C)C[C@@H]2CN(c3ncc(F)cn3)CC[C@@H]21 | 5.56
O=S(=O)(Nc1ccc(N2CCOCC2)cc1)c1cccc(F)c1 | 12
COCCC1(CO)CCCN(C(=O)c2ccc(C(C)C)[nH]c2=O)C1 (configuration not stated) | -55.1
Cc1cc(C)nc(Nc2ccc(C3CCCCN3)cn2)n1 (configuration not stated) | 11.7
Cn1ccc(NC(=O)Cc2ccccc2F)n1 | 19.1
Cc1nccn1C1CCCN(C(=O)CCNc2ncccn2)C1 (configuration not stated) | -13.7
CN(c1ccncn1)C1CC2(CCN(C(=O)c3ccsc3)C2)C1 (configuration not stated) | 4.02
O=C(NCC1(O)COCCN(Cc2cccc(O)c2)C1)c1ccccn1 (configuration not stated) | -4.29
CCOc1cncc(N2CCCC2c2nnc3n2CCCCC3)n1 (configuration not stated) | -5.93
OC1CCN(c2ccnc(NCCN3CCc4ccccc4C3)n2)C1 (configuration not stated) | -11.8
Fc1ccc(OCc2nnc([C@H]3CCN(Cc4cccnc4)C3)o2)cc1 | -5.72
COc1ccc(C)c(NC(=O)NCc2ncnn2C)c1 | -4.27
Cc1cccc(CN2CCCC3(CCC(=O)N3CCN(C)C)CC2)n1 (configuration not stated) | -0.891
Cn1ccc(C(=O)N2CCCC2c2cc(CO)[nH]n2)n1 (configuration not stated) | 4.95
COc1cccc(CC(=O)N2CCCC(c3n[nH]c4nccnc34)C2)c1 (configuration not stated) | 4.62
Cc1nc(O)cc(CCNc2nc(N(C)C)nc(C)c2C)n1 | -3.03
CN(CCOCC1CC1)C(=O)Nc1ccc(C#N)c(Cl)c1 | -11.1
CC(C)Cc1cc(C(=O)N2CCC(C(=O)N3CCOCC3)CC2)on1 | -8.61
CN(C(=O)c1ccncc1)c1ccccc1S(C)(=O)=O | 7.39
CC(CNC(=O)c1ccccc1Oc1cccnc1)N(C)C (configuration not stated) | -9.29

Structure (SMILES) | cytotoxicity at 10 µM [%]
O=C1CCN(C(=O)CCc2ccc(Cl)cc2Cl)CCN1 | 1.88
CN1CCCCCC1C(=O)N1CCN(c2ccccc2C#N)CC1 (configuration not stated) | -7.17
O=C(NCc1cn2c(n1)CN(Cc1ccccn1)CC2)C1CCC1 | 7.49
COc1ccccc1CN1CCCCC1c1n[nH]cc1-c1cc(C)no1 (configuration not stated) | 13.6
CCNC(=O)c1nnc2ccc(N3CCOCC3)cc2n1 | 3.56
Cc1ncc2c(n1)CN(Cc1nc3ccccc3o1)CC2 | -0.602
O=C(C1CC1)N1CCN(c2ccc(-n3cncn3)nn2)CC1 | -4.83
CCn1nc2c(cc1=O)CN(CCOc1ccc(C#N)cc1)CC2 | -3.73
CC(C)n1c(=O)c2ccccc2n(CCN(C)C)c1=O | 0.616
Cc1nnc2n1CCN(Cc1ncc(-c3ccc(F)cc3)o1)C2 | -10.7
Cc1cccc(NCCOc2cccc(C#N)c2)c1C(N)=O | -3.59
CCC1c2ccsc2CCN1C(=O)NCc1ccc(C)nc1 (configuration not stated) | -3.75
COC(C)(C)C(=O)N1CCC(c2cc(CN(C)C)n(C)n2)CC1 | 0.748
Cc1ccc(C(=O)Nc2cccc3c2C(=O)NC3)c(C)n1 | 0.102
CC(C)c1nccn1CCC(=O)N1CCCCC1c1ccn[nH]1 (configuration not stated) | 6.16
Clc1cccc(Cl)c1-c1nnc(CNCCn2cccn2)o1 | -6.46
Cc1cc(C(=O)NCCn2nc3ccccn3c2=O)[nH]n1 | -4.92
O=C(NC1CC1)[C@H]1CN(Cc2ccc3c(c2)OCO3)C[C@H]2OCC[C@@H]12 | 3.56
Cc1cc(Br)cnc1N(C)CC1CCOC1 (configuration not stated) | 4.99
CCN(C(=O)CCCOC)C(c1ccc(Cl)cc1)c1ccccn1 (configuration not stated) | -7.25
CCN(C)c1ncnc2c1CCN(C(=O)c1ccccn1)CC2 | -2.23
Cc1ccc(C(=O)N2CCC3(CCCN(c4ncc(F)cn4)C3)C2)cn1 (configuration not stated) | -106
CCOc1cc2c(cc1CN1CCC3(CCCNC3=O)C1)CCC2 (configuration not stated) | 14.9

Structure (SMILES) | cytotoxicity at 10 µM [%]
CC(C)(O)C1CCN(C(=O)Nc2nc(-c3ccccc3)ns2)CC1 | 5.68
CCOc1ncccc1C(=O)N1CCC(Nc2ccc(C)nn2)CC1 | -20.6
CNC(=O)C1CC(=O)N(c2cccc(F)c2)C1 (configuration not stated) | 4.61
Cc1nc(C2CCCN(C(=O)c3cccc4c3OCO4)C2)no1 (configuration not stated) | 3.39
Cc1cnn(CC2CN(CC(=O)Nc3nccs3)CCO2)c1 (configuration not stated) | -7.51
O=C(N[C@H]1CN2CCC1CC2)c1cc(Cn2cnc3ccccc32)[nH]n1 | -4.26
CN(C)c1cc(CNC(=O)c2n[nH]c(=O)c3ccccc23)ccn1 | -3.79
CCOCC1CN(Cc2ccc(OC)cc2)Cc2nn(C)cc21 (configuration not stated) | 3.65
CCc1[nH]ncc1C(=O)N1CCCC(n2ccnc2C(C)C)C1 (configuration not stated) | 2.43
CCN(Cc1cccc2c1OCO2)C(=O)Nc1ccncc1 | 2.58
CNS(=O)(=O)c1ccc(CNC(=O)N(C)C(C)COC)cc1 (configuration not stated) | -5.12
O=C(c1ccsc1)N1CCO[C@@H]2CN(Cc3nccs3)C[C@@H]2C1 | -108
CCC1c2cccn2CCN1C(=O)c1ccc2nonc2c1 (configuration not stated) | -13.2
Cc1nnc(CN2CCN(C(C)c3nc(C4CC4)no3)CC2)o1 (configuration not stated) | -10.3
c1ccc2c(c1)CC(Cc1cc(N3CCCC3)cnn1)CCO2 (configuration not stated) | -5.5
CCC(O)CN1CCN(C(=O)c2ccn(C)c(=O)c2)CC1 (configuration not stated) | -10
CCn1cnnc1Cn1cccc(C(F)(F)F)c1=O | -9.8
COCC(=O)N1CCC2(CC1)CN(c1ncccn1)CCO2 | -67.3
O=C(CC1COCCN1)NCCc1nc(Cc2ccccc2)no1 (configuration not stated) | -2.81
Cc1cccnc1CN1CCN(C(=O)CCn2ccc(=O)[nH]c2=O)CC1 | 1.99
Cc1cccc(CN2CCC(c3csc4nccn34)CC2)n1 | 1.54
COCC(=O)N1CCC2(CCN(Cc3cccnc3)C2)CC1 | -2.42
Cn1cc(C2CC(=O)NC23CCN(c2ncc(F)cn2)CC3)cn1 (configuration not stated) | -5.39

Structure (SMILES) | cytotoxicity at 10 µM [%]
O=S(=O)(CC1CC1)c1ncc(CN2CCSCC2)n1CC1CCCO1 (configuration not stated) | -1.07
NC(=O)c1ccccc1Oc1cccc(C2CCCNC2)n1 (configuration not stated) | 5.19
Cc1ccc(N2CCC(N3C[C@@H](CN(C)C)[C@@H](CO)C3)CC2)cc1 | -0.608
Cc1cc(C)n(CCC(=O)N2CCCC(c3nc(C(C)C)no3)C2)n1 (configuration not stated) | 8.27
CCC1CN(C)c2ccccc2CN1C(=O)Nc1ccccc1OC (configuration not stated) | -1.87
Cc1ncsc1CN1CC(C)(C2CC2)CC1=O (configuration not stated) | 0.832
COc1c(C2CCCN2C(=O)c2cnc(C)cn2)c(C)nn1C (configuration not stated) | 2.58
CC(C)N(C)S(=O)(=O)c1ccc2c(c1)CCN(C(=O)c1cscn1)C2 | 8.48
O=C(Cn1cc(-c2ccccc2)ncc1=O)Nc1nccs1 | -4.83
Cc1nnc(C2CCN(c3ccc(F)cc3)CC2)o1 | 0.207
CC(C)c1cnc(CN2CCCC(c3cc(C(N)=O)[nH]n3)C2)o1 (configuration not stated) | -13.5
CCOCCOC(C)C(=O)Nc1ccc2ccn(CC(=O)NC)c2c1 (configuration not stated) | 2.3
Cc1nn(CC(=O)Nc2ccon2)cc1Br | 4.95
CC(C)Oc1ccccc1C(=O)NC1CC(=O)N(CC(F)(F)F)C1 (configuration not stated) | 4.37
Cc1cccc(N2CCC(N3CCC4(CCCNC4=O)C3)CC2)c1C (configuration not stated) | -5.66
CC(Cn1ccnc1)NC(=O)NCCc1ccc(Cl)s1 (configuration not stated) | -12.4
CC(C)(O)c1cn(C2CCN(C(=O)CCc3ccncc3)CC2)nn1 | -5.32
CNS(=O)(=O)c1ccsc1C(=O)OC | 7.54
O=S1(=O)COCCN1Cc1ccc(Cl)c(F)c1 | -11.6
Cc1ncc(C(=O)NCCNC(=O)Cc2cccc(F)c2)s1 | -4.53
